{"source": "ChEMBL document CHEMBL3853270", "about": "“Influence of Birch Bark Triterpenes on Keratinocytes and Fibroblasts from Diabetic and Nondiabetic Donors” (2016)", "key": {"Keratinocyte [1]": {"test_system": "Keratinocyte", "test": "Effect on ECM related gene expression in non-diabetic young human primary keratinocytes assessed as FBN1 mRNA levels at 1.96 uM after 6 hrs by qPCR analysis", "type": "functional", "method_in_brief": "(§1)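 Primary keratinocytes from nondiabetic young and adult and diabetic adult donors; 400 000 cells per sample, 6 h exposure at 1.96 or 9.81 μM. RNA extracted and read on a high-throughput qPCR chip. Results are fold change versus 0.1% DMSO solvent control from 5−7 independent experiments over two donors per group, SD, one-way ANOVA with Bonferroni post-test.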"}, "Keratinocyte [2]": {"test_system": "Keratinocyte", "test": "Effect on pro-inflammatory related gene expression in non-diabetic adult human primary keratinocytes assessed as PTGS2 mRNA levels at 1.96 uM after 6 hrs by qPCR analysis", "type": "functional"}, "Keratinocyte [3]": {"test_system": "Keratinocyte", "test": "Effect on antioxidant related gene expression in non-diabetic adult human primary keratinocytes assessed as SOD2 mRNA levels at 1.96 uM after 6 hrs by qPCR analysis", "type": "functional"}, "Keratinocyte [4]": {"test_system": "Keratinocyte", "test": "Effect on growth factor related gene expression in non-diabetic adult human primary keratinocytes assessed as VEGFA mRNA levels at 1.96 uM after 6 hrs by qPCR analysis", "type": "functional", "method_in_brief": "(§2)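 Primary human keratinocytes (nondiabetic young or adult, diabetic adult donors) were exposed to compound for 6 h, with 0.1% DMSO as solvent control. Total RNA came from 400 000 cells per sample and was assayed on a Fluidigm Biomark high-throughput qPCR chip. Results are fold change vs solvent control, from 2−4 independent experiments on two donors per group, with SD. Groups were compared by one-way ANOVA with Bonferroni post-test.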"}, "Keratinocyte [5]": {"test_system": "Keratinocyte", "test": "Effect on chemokines related gene expression in diabetic adult human primary keratinocytes assessed as IL8 mRNA levels at 1.96 uM after 6 hrs by qPCR analysis", "type": "functional"}, "Keratinocyte [6]": {"test_system": "Keratinocyte", "test": "Effect on cellular connection related gene expression in non-diabetic adult human primary keratinocytes assessed as GJB2 mRNA levels at 9.81 uM after 6 hrs by qPCR analysis", "type": "functional"}, "Keratinocyte [7]": {"test_system": "Keratinocyte", "test": "Effect on pro-inflammatory related gene expression in non-diabetic adult human primary keratinocytes assessed as IL1B mRNA levels at 9.81 uM after 6 hrs by qPCR analysis", "type": "functional"}, "Keratinocyte [8]": {"test_system": "Keratinocyte", "test": "Effect on antiinflammatory related gene expression in non-diabetic adult human primary keratinocytes assessed as NFKBIA mRNA levels at 9.81 uM after 6 hrs by qPCR analysis", "type": "functional", "method_in_brief": "as §1"}, "Keratinocyte [9]": {"test_system": "Keratinocyte", "test": "Effect on ECM related gene expression in diabetic adult human primary keratinocytes assessed as FBN1 mRNA levels at 9.81 uM after 6 hrs by qPCR analysis", "type": "functional", "method_in_brief": "as §1"}, "Keratinocyte [10]": {"test_system": "Keratinocyte", "test": "Effect on antioxidant related gene expression in diabetic adult human primary keratinocytes assessed as SOD2 mRNA levels at 9.81 uM after 6 hrs by qPCR analysis", "type": "functional"}, "Keratinocyte [11]": {"test_system": "Keratinocyte", "test": "Effect on growth factor related gene expression in diabetic adult human primary keratinocytes assessed as VEGFA mRNA levels at 9.81 uM after 6 hrs by qPCR analysis", "type": "functional", "method_in_brief": "as §2"}, "Fibroblast [12]": {"test_system": "Fibroblast", "test": "Effect on antiinflammatory related gene expression in non-diabetic young human primary fibroblasts assessed as SOCS3 mRNA levels at 9.81 uM after 6 hrs by qPCR analysis", "type": "functional"}, "Fibroblast [13]": {"test_system": "Fibroblast", "test": "Effect on MMP1 mRNA expression levels in non-diabetic young human primary fibroblasts at 1.96 uM after 6 hrs by qPCR analysis", "type": "functional", "method_in_brief": "(§3)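 Primary dermal fibroblasts from one nondiabetic young, one nondiabetic adult and one diabetic adult donor; 320 000 cells per sample, 6 h at 1.96 or 9.81 μM. RNA measured on a high-throughput qPCR chip. Fold change versus 0.1% DMSO control, four independent experiments, SD, one-way ANOVA with Bonferroni post-test.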"}, "Fibroblast [14]": {"test_system": "Fibroblast", "test": "Effect on growth factor related gene expression in non-diabetic adult human primary fibroblasts assessed as GDF15 mRNA levels at 1.96 uM after 6 hrs by qPCR analysis", "type": "functional", "method_in_brief": "(§4)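 Primary human dermal fibroblasts (young or adult nondiabetic, adult diabetic donor) were treated for 6 h against a 0.1% DMSO solvent control. RNA from 320 000 cells per sample was measured by Fluidigm Biomark high-throughput qPCR. Values are fold change relative to solvent control, from four independent experiments, with SD. One-way ANOVA with Bonferroni post-test was applied.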"}, "Fibroblast [15]": {"test_system": "Fibroblast", "test": "Effect on chemokines related gene expression in non-diabetic adult human primary fibroblasts assessed as WDR26 mRNA levels at 9.81 uM after 6 hrs by qPCR analysis", "type": "functional"}, "Fibroblast [16]": {"test_system": "Fibroblast", "test": "Effect on growth factor related gene expression in diabetic adult human primary fibroblasts assessed as VEGFA mRNA levels at 1.96 uM after 6 hrs by qPCR analysis", "type": "functional", "method_in_brief": "as §4"}, "Fibroblast [17]": {"test_system": "Fibroblast", "test": "Effect on antiinflammatory related gene expression in non-diabetic adult human primary fibroblasts assessed as NFKBIA mRNA levels at 9.81 uM after 6 hrs by qPCR analysis", "type": "functional", "method_in_brief": "as §3"}, "Fibroblast [18]": {"test_system": "Fibroblast", "test": "Effect on chemokines related gene expression in diabetic adult human primary fibroblasts assessed as CCL2 mRNA levels at 1.96 uM after 6 hrs by qPCR analysis", "type": "functional"}, "Fibroblast [19]": {"test_system": "Fibroblast", "test": "Effect on adhesion molecules related gene expression in diabetic adult human primary fibroblasts assessed as ICAM1 mRNA levels at 9.81 uM after 6 hrs by qPCR analysis", "type": "functional", "method_in_brief": "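Dermal fibroblasts from nondiabetic adult and diabetic adult donors, exposed for 6 h at 1.96 or 9.81 μM. ICAM-1 and VCAM-1 mRNA measured by standard qRT-PCR, n = 3. Fold change versus 0.1% DMSO control, SD, one-way ANOVA with Bonferroni post-test.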"}, "[20]": {"test": "Effect on wound healing activity in diabetic adult human primary keratinocytes assessed as upregulation of MIP1alpha protein levels at 1.96 uM after 24 hrs by bead-based suspension array analysis", "type": "functional", "conditions": "Keratinocyte"}, "[21]": {"test": "Effect on wound healing activity in non-diabetic adult human primary fibroblasts assessed as upregulation of soluble VCAM1 protein levels at 1.96 uM after 24 hrs by bead-based suspension array analysis", "type": "functional", "conditions": "Fibroblast"}, "[22]": {"test": "Effect on wound healing activity in diabetic adult human primary fibroblasts assessed as upregulation of soluble VCAM1 protein levels at 1.96 uM after 24 hrs by bead-based suspension array analysis", "type": "functional", "conditions": "Fibroblast"}, "Keratinocyte [23]": {"test_system": "Keratinocyte", "test": "Effect on actin cytoskeleton in human diabetic primary keratinocytes assessed as formation of cellular protrusions at 10 nM after 2 hrs by rhodamine phalloidin-staining based fluorescence microscopic analysis", "type": "functional", "method_in_brief": "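Subconfluent cells on glass coverslips, collagen type I coated for fibroblasts; keratinocytes starved 2 days before stimulation. Exposure 2 h, then rhodamine-phalloidin staining (1:25 in PBS) and fluorescence microscopy. Controls were DMSO as solvent and PDGF (fibroblasts) or CNF1 (keratinocytes). Where used, p38-MAPK inhibitor LN 950 (100 nM) was added 30 min beforehand.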"}, "[24]": {"biological_target": "Transforming protein RhoA (Homo sapiens) (UniProt P61586)", "sequence (P61586 whole entry)": "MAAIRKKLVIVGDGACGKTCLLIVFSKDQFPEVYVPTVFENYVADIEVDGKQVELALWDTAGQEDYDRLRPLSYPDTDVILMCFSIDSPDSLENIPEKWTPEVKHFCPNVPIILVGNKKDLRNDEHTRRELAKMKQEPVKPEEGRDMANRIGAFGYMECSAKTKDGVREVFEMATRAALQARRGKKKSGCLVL", "test": "Activation of RhoA in human diabetic primary keratinocytes at 10 nM after 3 hrs by immunoblot method", "method_in_brief": "(§5)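 Keratinocytes from a diabetic adult donor; incubation 3 h for RhoA, 20 min for Cdc42 and Rac1. Lysates made in glycerol/Tris pH 7.4/NaCl/NP-40/MgCl2/PMSF buffer, spun at 4 °C. Active GTP-bound form pulled down on glutathione-sepharose with GST-Rhotekin (RhoA) or GST-PAK (Cdc42, Rac1) for 1 h at 4 °C. Total and pulled-down protein read by immunoblot with ECL; n = 3.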"}, "[25]": {"biological_target": "Cell division control protein 42 homolog (Homo sapiens) (UniProt P60953)", "sequence (P60953 whole entry, looked up)": "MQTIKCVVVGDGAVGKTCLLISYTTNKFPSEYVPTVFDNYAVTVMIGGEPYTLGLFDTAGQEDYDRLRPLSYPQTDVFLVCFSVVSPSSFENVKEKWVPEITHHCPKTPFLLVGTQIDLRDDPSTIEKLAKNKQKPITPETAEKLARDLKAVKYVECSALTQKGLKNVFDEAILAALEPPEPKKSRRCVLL", "test": "Activation of Cdc42 in human diabetic primary keratinocytes at 10 nM after 20 mins by immunoblot method", "method_in_brief": "as §5"}}, "note": "Active and inactive are the calls of the source. The calls are words filed in the database; no cut-off is given here."}
{"smiles": "C=C(C)[C@@H]1CC[C@]2(CO)CC[C@]3(C)[C@H](CC[C@@H]4[C@@]5(C)CC[C@H](O)C(C)(C)[C@@H]5CC[C@]43C)[C@@H]12", "note": "[BETULIN]", "values": [{"measurement": "fold change (FC)", "setting": "Keratinocyte [1]", "value": 1.8}, {"measurement": "fold change (FC)", "setting": "Keratinocyte [2]", "value": 1}, {"measurement": "fold change (FC)", "setting": "Keratinocyte [3]", "value": 1.3}, {"measurement": "fold change (FC)", "setting": "Keratinocyte [4]", "value": 1.3}, {"measurement": "fold change (FC)", "setting": "Keratinocyte [5]", "value": 16.5}, {"measurement": "fold change (FC)", "setting": "Keratinocyte [6]", "value": 0.8}, {"measurement": "fold change (FC)", "setting": "Keratinocyte [7]", "value": 0.9}, {"measurement": "fold change (FC)", "setting": "Keratinocyte [8]", "value": 1.9}, {"measurement": "fold change (FC)", "setting": "Keratinocyte [9]", "value": 2.5}, {"measurement": "fold change (FC)", "setting": "Keratinocyte [10]", "value": 1.6}, {"measurement": "fold change (FC)", "setting": "Keratinocyte [11]", "value": 2.2}, {"measurement": "fold change (FC)", "setting": "Fibroblast [12]", "value": 3.2}, {"measurement": "fold change (FC)", "setting": "Fibroblast [13]", "value": 0.8}, {"measurement": "fold change (FC)", "setting": "Fibroblast [14]", "value": 2.1}, {"measurement": "fold change (FC)", "setting": "Fibroblast [15]", "value": 1.3}, {"measurement": "fold change (FC)", "setting": "Fibroblast [16]", "value": 2.4}, {"measurement": "fold change (FC)", "setting": "Fibroblast [17]", "value": 11}, {"measurement": "fold change (FC)", "setting": "Fibroblast [18]", "value": 3.7}, {"measurement": "fold change (FC)", "setting": "Fibroblast [19]", "value": 2.3}, {"measurement": "Activity", "setting": "[20]", "value": "Active"}, {"measurement": "Activity", "setting": "[21]", "value": "Active"}, {"measurement": "Activity", "setting": "[22]", "value": "Active"}, {"measurement": "Activity", "setting": "Keratinocyte [23]", "value": "Active"}, {"measurement": "Activity", "setting": "[24]", "value": "Active"}, {"measurement": "Activity", "setting": "[25]", "value": "Active"}]}
